Screening data: PubChem, The Scripps Research Institute Molecular Screening Center
M4 ag: agonists of human muscarinic M4 receptor (CHRM4). P08173. CHO-K1 hM4/Gqi5, Fluo-8 calcium fluorescence; vehicle 0%, full acetylcholine response 100%. activation, % at 3 µM. 360,000 compounds, 0.14% hits;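 active means activation above the run mean over all test wells plus 3 SD, cut at about 32% in these data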;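 further: peak over basal fluorescence ratio per well then scaled between controls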
Target sequence (P08173 whole entry, looked up): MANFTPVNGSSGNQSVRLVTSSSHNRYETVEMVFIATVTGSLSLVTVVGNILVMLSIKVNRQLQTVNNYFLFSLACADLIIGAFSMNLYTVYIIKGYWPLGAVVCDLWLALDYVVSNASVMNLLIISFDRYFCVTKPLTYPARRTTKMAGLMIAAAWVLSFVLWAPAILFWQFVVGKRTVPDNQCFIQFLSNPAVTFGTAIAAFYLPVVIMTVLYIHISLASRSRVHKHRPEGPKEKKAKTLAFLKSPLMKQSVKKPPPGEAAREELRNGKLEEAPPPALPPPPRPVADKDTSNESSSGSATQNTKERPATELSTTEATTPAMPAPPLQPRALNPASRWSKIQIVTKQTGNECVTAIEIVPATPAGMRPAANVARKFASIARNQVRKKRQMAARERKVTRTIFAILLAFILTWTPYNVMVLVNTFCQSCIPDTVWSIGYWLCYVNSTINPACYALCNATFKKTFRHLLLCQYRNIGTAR
CHRM5 PAM: positive allosteric modulators of human muscarinic M5 receptor; P08912; CHO-K1 hM5, Fluo-8 calcium, ACh EC20 PAM; 0% = ACh EC20, 100% = ACh EC100; activation, % at 3 µM; 360,000 compounds, 0.3% hits;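 active means activation above the run cutoff, the mean activation of all test compounds plus 3 SD, cut at about 18% in these data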
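Assay system: CHO-K1 hM5 cells / Incubation: Fluo-8 loading 80 min at 37 °C plus 30 min room temperature / Technique: Fluo-8 calcium dye fluorescence, kinetic read / Repeats: single replicate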
M4 PAM: CHRM4 positive allosteric modulation; CHO-K1 hM4/Gqi5, Fluo-8 calcium fluorescence, ACh EC20; 0% = ACh EC20, 100% = maximal ACh; activation, % at 3 µM; 360,000 compounds, 0.4% hits; AID 624126;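 active means activation above its plate's cutoff, the mean activation of sample wells plus 3 SD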
CHRM4 antagonist: blocks acetylcholine activation of human M4 receptor; P08173; inhibition, % at 3 µM; CHO-hM4 cells, ACh EC80, Fluo-8 calcium fluorescence; AID 624125; 360,000 compounds, 0.73% hits;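 active means inhibition above its plate's cutoff, the mean inhibition of sample wells plus 3 SD, cut at about 27% in these data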
M5 antag: CHRM5 antagonism in calcium assay; P08912; CHO-hM5 cells, Fluo-8 calcium fluorescence, ACh EC80; inhibition, % at 3 µM; 360,000 compounds, 0.59% hits; AID 624040;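 active means inhibition above a per-plate cutoff, the mean of that plate's test compounds plus 3 SD, cut at about 27% in these data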
CHRM5 agonist: agonists of human muscarinic M5 receptor (CHRM5); P08912; CHO-K1 hM5 cells, Fluo-8 calcium fluorescence; 0% DMSO wells, 100% maximal acetylcholine response; activation, % at 3 µM; 360,000 compounds, 0.19% hits; AID 624037;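 active means activation above the run's mean over test compounds plus 3 SD, cut at about 23% in these data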;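 further: signal is peak over basal fluorescence ratio across the kinetic read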
A number is an active result; 0 = inactive; ! = a repeat was not active. A selection: hits, their analogues and other compounds. The true share with any hit is near 1.9%.

SMILES | M4 ag | CHRM5 PAM | M4 PAM | CHRM4 antagonist | M5 antag | CHRM5 agonist
O=C1C=CC(=O)N1CCNc1ncc(C(F)(F)F)cc1Cl | 0 | 0 | 0 | 28 | 0 | 0
O=C(CN1C(=O)CCC1=O)Nc1cccc(NC(=O)CN2C(=O)CCC2=O)c1 | 0 | 19 | 0 | 0 | 0 | 0
O=C(O)c1ccccc1C(=O)NCc1ccc2c(c1)OCO2 | 0 | 0 | 0 | 0 | 0 | 0
CCC1CCCCN1CCCNC(=O)Cn1ncc2c(C)n(Cc3ccccc3Cl)c(C)c2c1=O (stereo unspecified) | 0 | 0 | 0 | 27.9 | 0 | 0
Cc1ccccc1Cc1c(C)nc2nc(SCC(=O)NCCCN3CCCC3)nn2c1C | 0 | 0 | 0 | 0 | 0 | 0
CC(=O)c1ccc(S(=O)(=O)NC2CC2)cc1 | 0 | 0 | 0 | 0 | 0 | 0
COc1ccc2c(c1)OC[C@H]1[C@H]2N2C(=O)c3ccccc3NC(=O)[C@@]2(C)[C@H]1c1ccccc1 | 0 | 0 | 0 | 56.4 | 0 | 0
CC(C)(C)[C@H]1C=C(C(=O)N2CCN(Cc3ccc4c(c3)OCO4)CC2)O[C@@H](OCCCCO)C1 | 0 | 20 | 0 | 0 | 0 | 0
O=C(Cc1c(F)cccc1Cl)OCC(=O)N1CCN(c2ccccc2)CC1 | 0 | 0 | 0 | 0 | 0 | 0
O=C1C=C(O)c2cccc(O)c2C1=O | 0 | 0 | 0 | 0 | 0 | 0
CCN(C[C@H]1N[C@@](CC)(C(=O)OC)[C@H]2C(=O)N(C)C(=O)[C@@H]12)C(=O)NC(C)C | 0 | 0 | 0 | 0 | 0 | 0
CC(=O)Nc1ccc(S(=O)(=O)NC2=C(N3CCN(Cc4ccccc4)CC3)C(=O)c3ccccc3C2=O)cc1 | 0 | 0 | 0 | 31! | 0 | 0
COc1ccc(CN(CCC(c2ccccc2)c2ccco2)C(=O)c2ccco2)cc1 (stereo unspecified) | 0 | 0 | 0 | 0 | 0 | 0
CCCCCc1ccc(OCCCC[n+]2cccc(C)c2)c(CCCCC)c1 | 0 | 0 | 0 | 42 | 0 | 0
CCNC(=S)N1CCCCC1CO (stereo unspecified) | 0 | 0 | 0 | 0 | 0 | 0
O=C(Nc1nc(-c2ccc3ccccc3c2)cs1)c1ccc(N2C(=O)CCC2=O)cc1 | 0 | 0 | 0 | 0 | 0 | 0
CC(C)c1cc(C(=O)Nc2cc(Br)ccc2O)no1 | 0 | 0 | 0 | 0 | 34 | 0
Cc1cccc(C(=O)NNS(=O)(=O)c2ccccc2[N+](=O)[O-])c1 | 0 | 0 | 28 | 0 | 0 | 0
O=C1c2ccccc2S(=O)(=O)c2cc(C(=O)N(c3ccccn3)c3ccccn3)ccc21 | 77 | 0 | 0 | 0 | 0 | 67
CCCCNC(=O)CN(C1CCCCC1)S(C)(=O)=O | 0 | 0 | 0 | 0 | 0 | 0
COc1ccc(C(=O)Oc2ccc3ccc(=O)oc3c2)cc1 | 0 | 0 | 0 | 0 | 0 | 0
Cc1ccc(NC(=O)COC(=O)CNC(=O)c2cccs2)cc1S(=O)(=O)N1CCOCC1 | 0 | 0 | 0 | 0 | 0 | 0
O=C(Nc1ccccc1OC(F)F)c1ccc(F)cc1 | 0 | 24 | 0 | 0 | 0 | 0
Cc1cc(CN2CCCCC2C(=O)Nc2ccc(Oc3cccnc3)cc2)oc1C (stereo unspecified) | 0 | 0 | 0 | 0 | 0 | 0
O=C(COc1ccccc1)Nc1cccc(-c2nn[nH]n2)c1 | 0 | 0 | 0 | 0 | 0 | 0
CCOc1ccc(C2C(C#N)=C(N)Oc3cc(C)n(Cc4ccco4)c(=O)c32)cc1OC (stereo unspecified) | 0 | 0 | 0 | 0 | 0 | 0
COc1ccc(NC(=O)CSc2nnnn2C)cc1 | 0 | 0 | 0 | 0 | 0 | 0
O=c1c2cc(NC(=S)NCCCN3CCC(Cc4ccccc4)CC3)ccc2nc2n1CCCCC2 | 0 | 0 | 0 | 44 | 0 | 0
CCOC(=O)N1CCN(C(=O)c2cc(C)no2)CC1 | 0 | 0 | 0 | 0 | 0 | 0
